Shown are actives, neighbours in structure and some others; about 1.2% of the full set was active somewhere.
procasp3 activ – procaspase-3 (human) activation; P42574; actives 0.11% (n = 330,000); recombinant procaspase-3 D3A, Ac-DEVD-pNA absorbance 405 nm; activation, % at 8.5 µM;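 active = activation above the mean of all tested compounds plus 3 SD, cut at about 21% in these data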;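 note: 0% = DMSO alone and 100% = DMSO wells spiked with extra 5 µM PC-3 D3A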
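Assay system: Procaspase-3 D3A mutant, all three cleavage aspartates alanine. Buffer or medium: Zinc-free HEPES saline buffer with Triton X-100. Times: 1 h compound preincubation, 2 h substrate hydrolysis at 25 °C. Measured by: 405 nm absorbance of p-nitroaniline, reads at 0 and 120 min. Read-out basis: percent activation relative to control range. Replicates: singlicate.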
procasp7 counter – counter-screen for procaspase-3 activators: activators of human procaspase-7; actives 0.093% (n = 330,000); recombinant procaspase-7, Ac-DEVD-pNA absorbance 405 nm; D23A/D198A/D206A triple mutant, cannot self-cleave; scale: DMSO 0, 5 µM enzyme 100; activation, % at 8.5 µM;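 active = percent activation above the screen-wide mean plus 3 SD, cut at about 25% in these data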
Target sequence (P55210 whole entry D23A/D198A/D206A): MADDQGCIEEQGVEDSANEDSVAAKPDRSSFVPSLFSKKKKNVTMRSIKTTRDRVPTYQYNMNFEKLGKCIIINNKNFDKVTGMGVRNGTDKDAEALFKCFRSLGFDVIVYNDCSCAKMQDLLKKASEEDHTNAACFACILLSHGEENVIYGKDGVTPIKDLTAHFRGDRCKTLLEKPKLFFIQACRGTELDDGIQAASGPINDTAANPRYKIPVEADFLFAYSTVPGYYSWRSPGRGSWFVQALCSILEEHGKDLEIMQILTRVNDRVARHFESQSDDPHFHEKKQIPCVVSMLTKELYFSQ
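Assay system: Uncleavable procaspase-7 mutant enzyme; Input: 2 µM procaspase-7 mutant as dispensed; Also added: DEVD-pNA substrate; Medium: Zinc-free HEPES pH 7.4 with 300 mM NaCl, 0.01% Triton X-100; Timing: 1 h compound preincubation, 2 h substrate cleavage, 25 °C; Measured by: Epi-absorbance of released pNA at 405 nm, two timepoints.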
Hep lipid drop – modulators of hepatic lipid droplet formation; actives 0.4% (n = 240,000); AML12 mouse hepatocytes, oleate lipid droplets, BODIPY imaging; AID 1656; inhibition, % at 6.5 µM;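 active = lipid droplet intensity inhibited by at least 50%, with more than 500 cells counted; inconclusive = wells with under 300 cells, treated as cytotoxic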
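Assay system: AML12 mouse liver cells | Compound dosing: One dose, 6.5 µM compound | Read-out basis: Droplet intensity reduction, % inhibition | Measured by: Fluorescence imaging, 20x objective, two fields per well | Schedule: Overnight treatment with compound plus oleate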
GAA850 FXN act – increases GAA850 frataxin promoter reporter activity; AID 540364; activation, % at 6 µM; HEK293 lucGAA850 FXN promoter luciferase reporter, 24 h; percent of 10 µM SAHA response; actives 0.56% (n = 360,000);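 active = activation above the average of all compounds screened plus 3 SD, cutoff fixed separately per campaign, cut at about 7.5% in these data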;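 note: 0% = DMSO wells and 100% = 10 µM SAHA wells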
p-CIP stab down – p/CIP protein destabilization; Q05BA5; F442A p/CIP-EGFP cells, EGFP fluorescence, 16 h; decrease of EGFP signal, % at 10 µM; actives 0.01% (n = 290,000); AID 1984;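 active = EGFP signal decrease of at least 30% at 10 µM or well 3 SD below plate mean, unless failing retest; inactive = the rest, including hits failing retest or dose response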
Rce1 inhib – yeast Ras-converting enzyme inhibition. AID 2563. Q03530. calls only. actives 0.27% (n = 290,000). yeast membranes, quenched prenylated peptide cleavage fluorescence;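 active = fall in fluorescence gain of 50% or more versus controls, with final raw signal at or below 3038400; inconclusive = same 50% fall but final raw signal above 3038400; inactive = fall in fluorescence gain under 50%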;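 note: plate controls were neutral control wells for no effect and wells lacking membranes for full effect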
Target sequence (Q03530 whole entry, looked up): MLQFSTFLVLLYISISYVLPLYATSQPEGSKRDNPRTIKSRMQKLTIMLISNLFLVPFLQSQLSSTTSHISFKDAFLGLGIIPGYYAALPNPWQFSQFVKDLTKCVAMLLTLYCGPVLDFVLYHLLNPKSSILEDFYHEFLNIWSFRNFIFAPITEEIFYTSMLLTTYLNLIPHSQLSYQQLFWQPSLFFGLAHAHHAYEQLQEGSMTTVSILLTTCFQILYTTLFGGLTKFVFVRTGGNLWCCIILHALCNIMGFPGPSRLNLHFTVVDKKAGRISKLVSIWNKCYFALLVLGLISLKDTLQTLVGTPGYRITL
An asterisk follows results filed as active; i = inactive; ? = inconclusive; . = no result given; + = active, no number; ! = not confirmed by another sample.

SMILES | procasp3 activ | procasp7 counter | Hep lipid drop | GAA850 FXN act | p-CIP stab down | Rce1 inhib
COc1cccc(-c2c(C(=O)N/N=C/c3cccs3)nnn2-c2nonc2N)c1 | 2 | 7 | 3 | -2 | -6 | i
CN(C)c1ccc(/C=N/NC(=O)CNC(=O)c2ccco2)cc1 | -1 | 5 | -4 | 2 | -2 | +
COc1ccccc1N(C(=O)c1snc(C(N)=O)c1N)C(C(=O)NCc1ccccc1)c1ccc(O)cc1 (centres undefined) | . | . | 11 | -2 | -12 | i
Cc1cccc([C@@H]2[C@@H]3C(=O)N(Cc4ccccc4)C(=O)[C@@H]3[C@]3(C)C(=O)N(c4cccc(F)c4)C(=O)N23)c1 | -3 | -6 | . | -1 | . | i
COc1ccc(OC)c(N(CCN2C(=O)c3ccccc3C2=O)C(=O)C2CCC(=O)C2C)c1 (centres undefined) | . | . | . | 1 | . | .
Fc1ccc(CSc2nc3ccccc3[nH]2)cc1 | 5 | -7 | -10 | 2 | -1 | i
O=c1c(-c2nnc(SCc3ccc(Cl)c(Cl)c3)o2)cccn1Cc1ccccc1 | 8 | 14 | . | 3 | -6 | +
CCCCC[n+]1cccc2c3ccccc3ccc21 | 3 | -5 | -6 | -3 | -5 | +
O=C(O)CSCC(=O)Nc1ccc(-c2nc3ccccc3s2)cc1 | -11 | -1 | 1 | 3 | -21 | +
C/C(=N\NC(=O)c1cc(C)nc2ccccc12)c1cccc(Cl)c1 | 4 | 11 | -10 | -2 | 3 | i
CCC(C)Sc1cc(-c2nc3ccccn3c2NC2CCCCC2)ccc1OC (centres undefined) | 5 | 19 | . | 0 | . | +
CC(=O)c1c(C)[nH]c(C(=O)Nc2nc(-c3ccc(Cl)cc3)cs2)c1C | -1 | 3 | -2 | 0 | -3 | i
O=C(COC(=O)C1CCN(S(=O)(=O)c2ccccc2)CC1)NCCc1ccccc1 | 4 | 5 | . | 2 | . | .
CN1CCN(C(=S)NC(=O)c2ccccc2Cl)CC1 | 1 | 7 | 24 | -1 | -10 | +
CCc1nc(Nc2ccc(N3CCN(C(C)=O)CC3)cc2)c2oc3ccccc3c2n1 | 2 | 7 | . | 0 | -10 | +
O=C(NC(c1ccc(-c2ccccc2)cc1)c1cnccn1)C1CCN(Cc2ccc3c(c2)OCO3)CC1 (centres undefined) | . | . | . | 1 | . | .
COc1ccc(C2CC(c3ccccc3)=NN2C(=O)COC(=O)C2CC2)cc1 (centres undefined) | -1 | 4 | 16 | 2 | -5 | i
COCCn1c(NC(=S)NC(=O)C2CC2)cc(=O)[nH]c1=O | 0 | -8 | -12 | -1 | -5 | i
O=C(CN(C1CCCCC1)C1CCCCC1)N1CCc2ccccc2C1 | -2 | 3 | -3 | 4 | 6 | +
COc1ccc(-n2nc(C(=O)NCC(=O)N3CCN(Cc4ccccc4)CC3)c3ccccc3c2=O)cc1 | -2 | 4 | 1 | -1 | 0 | +
CCCC(=O)N1CCCC1(C)C(=O)Nc1cc(OC)c(OC)c(OC)c1 (centres undefined) | . | . | . | 0 | . | .
CC[N+](C)(C)CC/C=C1/c2ccccc2Sc2ccc(Cl)cc21 | 2 | 8 | -20 | -1 | 3 | i
CSCCC(NC(=O)c1ccc(Cl)cc1Cl)C(=O)NNC(=O)c1ccncc1 (centres undefined) | -5 | 2 | . | 1 | . | .
CCOc1ccccc1C(=O)OCC(=O)Nc1cc(S(=O)(=O)N2CCOCC2)ccc1C | 6 | 9 | . | -3 | . | .
CN1CC(C(=O)O)Cc2c1ccc1ccccc21 (centres undefined) | -2 | -8 | 2 | 1 | -14 | +
SMILES | procasp3 activ | procasp7 counter | Hep lipid drop | GAA850 FXN act | p-CIP stab down | Rce1 inhib
CC1=C(C(=O)OCc2ccccc2)C(c2ccc(-c3ccccc3)cc2)NC(=O)N1CCCCCC(=O)O (centres undefined) | 5 | 12 | 6 | 0 | -5 | .
Cc1[nH]n(-c2ccccc2)c(=O)c1N=Nc1ccccc1 | -1 | -3 | 54* | 3 | 8 | i
O=C(O)c1ccc(-c2ccc(O)c(F)c2)cc1 | -2 | -1 | -2 | -1 | -8 | +
CCOc1ccc(N(CC(=O)NC2CC3CCC2C3)S(=O)(=O)c2ccccc2)cc1 (centres undefined) | -1 | 13 | -10 | -1 | -7 | +
Nc1c(C(=O)NCc2ccco2)c2nc3ccccc3nc2n1CCc1ccc(F)cc1 | -2 | -9 | 16 | 0 | -9 | i
O=C1C(CCc2ccccc2)ON=C(c2cnccn2)N1Cc1ccc(F)cc1 (centres undefined) | . | . | . | -1 | . | .
CCS(=O)(=O)N1CCN(S(=O)(=O)c2ccc3ccccc3c2)CC1 | 2 | -4 | 1 | 0 | -8 | i
C[C@@H](CSc1ccccc1)CN1CC[C@H](O)CCC1=O | -7 | -2 | 4 | 2 | 1 | i
COc1ccccc1-c1cc(C(F)(F)F)nc(S(=O)(=O)CCCC(=O)NCc2ccc(F)cc2)n1 | 7 | -7 | 2 | -1 | -7 | +
Clc1ccc(Cn2ncc3c(N4CCN(c5ccccc5)CC4)ncnc32)cc1 | . | . | . | -1 | . | .
Cc1ccsc1C(=O)Nc1ccc(O)c(-c2nc3ccccc3s2)c1 | 10 | 9 | -4 | 1 | -12 | i
O=C(Nc1ccc(N2CCOCC2)c(Cl)c1)c1cc2ccccc2o1 | 3 | 0 | 17 | 0 | 7 | +
COC(=O)c1ccccc1NC(=O)CN(c1c(C)cccc1C)S(C)(=O)=O | 12 | 1 | -12 | -1 | 5 | i
CCCc1ccc(-c2cc(C(=O)NN3CCOCC3)c3ccccc3n2)cc1 | 5 | 8 | . | 8.3* | -13 | i
C=CCn1c(C)cc(C(=O)Cn2nc(C(=O)O)c3ccccc3c2=O)c1C | 0 | 0 | -8 | 4 | -3 | i
COCCn1cc(C(=O)NCCN(C)C)c2c3ccccc3n(C)c2c1=O | -5 | -5 | 1 | -1 | 9 | +
CS(=O)(=O)c1ccc(C(=O)OCC(=O)NC23CC4CC(CC(C4)C2)C3)cc1[N+](=O)[O-] | 5 | 10 | 22 | 12* | -1 | i
C[C@@H]1C(c2ccccc2)=NN(c2ccccc2)[C@H]1C(=O)N1CCOC1=O | -4 | 3 | . | 1 | . | .
Clc1ccc(C2Nc3ccccc3-n3cccc32)cc1 (centres undefined) | -2 | 28* | -2 | 5 | 10 | i
CSc1nc2ncncc2[nH]1 | . | . | . | -3 | . | .
CC1=C(C(=O)OCc2ccccc2)C(c2ccc(-c3ccccc3)cc2)NC(=O)N1CCCC(=O)O (centres undefined) | 6 | -6 | . | . | . | +
CS(=O)(=O)Cc1ccc(C(=O)N(CCc2ccccc2)Cc2ccccc2)cc1 | -3 | 7 | -2 | 0 | -19 | +
Cc1nn(CCC(N)=O)c2nc(-c3cccs3)cc(C(F)(F)F)c12 | 1 | -4 | 4 | 1 | -18 | i
Nc1nnc(-c2ccncc2)s1 | 4 | 9 | . | 2 | -6 | +
COc1ccc(CN2CCN(C(c3ccc(F)cc3)c3ccc(F)cc3)CC2)c(OC)c1OC | 5 | 4 | . | -8 | . | +

Bioassay records (PubChem BioAssay)
